Laboratory results as given in ChEMBL document CHEMBL1156777, “Synthesis and antiprotozoal activity of cationic 1,4-diphenyl-1H-1,2,3-triazoles” (J Med Chem, 2010).
Active and inactive are the calls of the source. The calls are words filed in the database; no cut-off is given here.

Key:
[1] = tested on: Trypanosoma brucei rhodesiense; test: Antitrypanosomal activity against Trypanosoma brucei rhodesiense STIB900 after 70 hrs by alamar blue assay; assay type: functional, organism-based; conditions: STIB900, 70 h
[2] = tested on: Trypanosoma brucei rhodesiense; test: Antitrypanosomal activity against Trypanosoma brucei rhodesiense STIB900 infected in NMRI mouse assessed as mean parasitemia relaps day at 5 mg/kg, ip; assay type: functional; conditions: route intraperitoneal
Summary of the method: (§1)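 Female NMRI mice infected ip with 2 × 10⁴ STIB900 bloodstream forms. Groups of four dosed ip daily on days 3–6 postinfection; compounds in DMSO diluted with water to 10% final DMSO. Untreated infected controls. Tail-blood parasitaemia checked on days 7 and 10, twice weekly to day 30, then weekly to day 60. Relapse day recorded for mean relapse day; cure means parasite-free survival to day 60.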

Leishmania donovani = test: Antileishmanial activity against Leishmania donovani MHOM/SD/62/1S-CL2D; assay type: functional, organism-based
Summary of the method: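 Axenic amastigotes (MHOM/SD/62/1S-CL2_D) adapted from promastigotes and grown in amastigote medium at 37 °C. 6 × 10⁴ parasites per well were exposed to 2-fold serial dilutions for 72 h at 37 °C in humidified 5% CO₂. Growth was read with tetrazolium CellTiter reagent as absorbance at 490 nm. IC50 came from a four-parameter dose–response fit; duplicate determinations were averaged.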

[3] = Selectivity index, ratio of IC50 for rat L6 cells to IC50 for Trypanosoma brucei rhodesiense STIB900; assay type: toxicity, cell-based; conditions: read-out: Ratio IC50
Summary of the method: (§2)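 Each index is L6 IC50 divided by parasite IC50. L6 values are from the 70 h resazurin assay. T. b. rhodesiense STIB900 values are from the 70 h resazurin assay. P. falciparum K1 values are from erythrocytic-stage [³H]-hypoxanthine incorporation: 48 h drug exposure, then 24 h with label. L. donovani values are from the 72 h axenic amastigote CellTiter assay.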

[4] = Selectivity index, ratio of IC50 for rat L6 cells to IC50 for Leishmania donovani MHOM/SD/62/1S-CL2D; assay type: toxicity, cell-based; conditions: read-out: Ratio IC50; summary of the method: as §2
Mus musculus [5] = test: Toxicity in NMRI mouse infected with Trypanosoma brucei rhodesiense STIB900 assessed as survival at 5 mg/kg, ip after administered for 4 consecutive days from day 3 postinfection measured after 7 to 30 days; assay type: organism-based; parameters: dose 5 mg/kg, route intraperitoneal; conditions: in vivo; summary of the method: as §1
L6 = test: Cytotoxicity against rat L6 cells after 70 hrs by alamar blue assay; assay type: cell-based; conditions: L6, 70 h
Summary of the method: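 Cells were exposed to serial dilutions for 70 h at 37 °C, 5% CO₂, then given resazurin for 2–3 h. IC50 came from sigmoidal curves; two independent runs in duplicate. Top concentration was 90 μg/mL, converted to μM by molecular weight.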

[6] = Selectivity index, ratio of IC50 for rat L6 cells to IC50 for Plasmodium falciparum K1; assay type: toxicity, cell-based; conditions: read-out: Ratio IC50; summary of the method: as §2
Plasmodium falciparum = test: Antiplasmodial activity against chloroquine-resistant Plasmodium falciparum K1 infected in human erythrocytes after 48 hrs assessed as [3H]hypoxanthine incorporation by liquid scintillation counting; assay type: functional, organism-based
Mus musculus [7] = test: Toxicity in NMRI mouse infected with Trypanosoma brucei rhodesiense STIB900 assessed as survival at 10 mg/kg, ip after administered 1 day postinfection measured after 7 to 30 days; assay type: organism-based; parameters: dose 10 mg/kg, route intraperitoneal; conditions: in vivo
Summary of the method: (§3)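 Single-dose ip regimen at 10 mg/kg in female NMRI mice infected ip with 2 × 10⁴ STIB900 bloodstream forms, four mice per group. Dosing solution was DMSO diluted with water to 10% final DMSO. Tail-blood parasitaemia followed to day 60 postinfection, with relapse day recorded; untreated infected controls.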

Mus musculus [8] = test: Toxicity in NMRI mouse infected with Trypanosoma brucei rhodesiense STIB900 assessed as survival at 1 mg/kg, ip after administered for 4 consecutive days from day 3 postinfection measured after 7 to 30 days; assay type: organism-based; parameters: dose 1 mg/kg, route intraperitoneal; conditions: in vivo; summary of the method: as §1
[9] = tested on: Trypanosoma brucei rhodesiense; test: Antitrypanosomal activity against Trypanosoma brucei rhodesiense STIB900 infected in NMRI mouse assessed as mean parasitemia relaps day at 1 mg/kg, ip; assay type: functional; conditions: route intraperitoneal; summary of the method: as §1
[10] = tested on: Trypanosoma brucei rhodesiense; test: Antitrypanosomal activity against Trypanosoma brucei rhodesiense STIB900 infected in NMRI mouse assessed as mean parasitemia relaps day at 10 mg/kg, ip; assay type: functional; conditions: route intraperitoneal; summary of the method: as §3
Mus musculus [11] = test: Toxicity in NMRI mouse infected with Trypanosoma brucei rhodesiense STIB900 assessed as survival at 0.5 mg/kg, ip after administered for 4 consecutive days from day 3 postinfection measured after 7 to 30 days; assay type: organism-based; parameters: dose 0.5 mg/kg, route intraperitoneal; conditions: in vivo; summary of the method: as §1
[12] = tested on: Trypanosoma brucei rhodesiense; test: Antitrypanosomal activity against Trypanosoma brucei rhodesiense STIB900 infected in NMRI mouse assessed as mean parasitemia relaps day at 0.5 mg/kg, ip; assay type: functional; conditions: route intraperitoneal; summary of the method: as §1
Plasmodium berghei = test: Antiplasmodial activity against Plasmodium berghei infected in mice (Mus musculus) assessed as inhibition of parasitaemia at 30 mg/kg, subcutaneous for 4 days; assay type: functional, organism-based; parameters: dose 30 mg/kg
Summary of the method: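 P. berghei mouse model. Compound was given subcutaneously at 30 mg/kg daily for four days. The read-out was blood parasite count. For in vivo use, compounds were dissolved in DMSO and diluted with distilled water to 10% DMSO final.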

Mus musculus [13] = test: Toxicity in NMRI mouse infected with Trypanosoma brucei rhodesiense STIB900 assessed as survival at 8 mg/kg, ip after administered for 4 consecutive days from day 3 postinfection measured after 7 to 30 days; assay type: organism-based; parameters: dose 8 mg/kg, route intraperitoneal; conditions: in vivo; summary of the method: as §1
Mus musculus [14] = test: Toxicity in NMRI mouse infected with Trypanosoma brucei rhodesiense STIB900 assessed as survival at 2 mg/kg, ip after administered for 4 consecutive days from day 3 postinfection measured after 7 to 30 days; assay type: organism-based; parameters: dose 2 mg/kg, route intraperitoneal; conditions: in vivo; summary of the method: as §1
[15] = tested on: Trypanosoma brucei rhodesiense; test: Antitrypanosomal activity against Trypanosoma brucei rhodesiense STIB900 infected in NMRI mouse assessed as mean parasitemia relaps day at 20 mg/kg, ip; assay type: functional; conditions: route intraperitoneal
Summary of the method: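 Female NMRI mice were infected ip with 2 × 10⁴ STIB900 bloodstream forms, in groups of four. Compound in 10% DMSO/distilled water was given ip at 5 mg/kg daily on days 3–6 postinfection, with untreated infected controls. Tail-blood parasitaemia was checked on days 7 and 10, then twice weekly to day 30 and weekly to day 60. Relapse day was recorded for mean relapse day.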

`Cl.Cl.Oc1ccc(C2=NCCN2)cc1-c1cn(-c2ccc(C3=NCCN3)cc2)nn1` showed an IC50 [1] of 0.043 µM, an Activity [2] of 10.75 days and an IC50 (Leishmania donovani) of 43 µM. The selectivity ratio [3] was over 4420, the selectivity ratio [4] was over 4 and the Activity (Mus musculus [5]) was “Toxic”. For the same compound, the IC50 (L6) was over 190 µM, the selectivity ratio [6] was over 21100 and the IC50 (Plasmodium falciparum) was 0.009 µM.

With `COc1cc(C(=N)N)ccc1-c1cn(-c2cccc(C(=N)N)c2)nn1.Cl.Cl` the Activity (Mus musculus [7]) was “Toxic”, the IC50 [1] was 0.005 µM and the IC50 (Leishmania donovani) was 11 µM. The Activity (Mus musculus [8]) was “Toxic”, the selectivity ratio [3] was 32800 and the selectivity ratio [4] was 15. The Activity (Mus musculus [5]) was “Non-toxic”, the IC50 (L6) was 164 µM and the Activity [9] was 9.5 days. It also gave a selectivity ratio [6] of 23400, an IC50 (Plasmodium falciparum) of 0.007 µM and an Activity [10] of 23.5 days.

With `Cl.Cl.N=C(N)c1ccc(-c2cn(-c3ccc(C(=N)N)cc3)nn2)cc1` the IC50 [1] was 0.004 µM, the Activity (Mus musculus [11]) was “Toxic” and the IC50 (Leishmania donovani) was 9.1 µM. For the same compound, the Activity (Mus musculus [8]) was “Non-toxic”, the selectivity ratio [3] was 2020 and the selectivity ratio [4] was under 1. The Activity [12] was 25.5 days, the Activity (Mus musculus [5]) was “Non-toxic” and the IC50 (L6) was 8.1 µM. For the same compound, the selectivity ratio [6] was 4050, the IC50 (Plasmodium falciparum) was 0.002 µM and the Activity [10] was 27 days.

Compound `COc1cc(C(=N)N)ccc1-n1cc(-c2cccc(C(=N)N)c2)nn1.Cl.Cl` has an IC50 [1] of 0.011 µM, an Activity [2] of 13 days and an IC50 (Leishmania donovani) of 33 µM. For the same compound, the selectivity ratio [3] was over 17500, the selectivity ratio [4] was over 6 and the Activity (Mus musculus [5]) was “Toxic”. The IC50 (L6) was over 192 µM, the selectivity ratio [6] was over 7680 and the IC50 (Plasmodium falciparum) was 0.025 µM.

`Cl.Cl.N=C(N)c1cccc(-n2cc(-c3cc(C(=N)N)ccc3O)nn2)c1` showed an IC50 [1] of 0.174 µM, an Activity [2] of 14.75 days and an IC50 (Leishmania donovani) of 20 µM. The selectivity ratio [3] was over 782, the selectivity ratio [4] was over 7 and the Activity (Mus musculus [5]) was “Toxic”. For the same compound, the IC50 (L6) was over 136 µM, the selectivity ratio [6] was over 3780 and the IC50 (Plasmodium falciparum) was 0.036 µM.

Work on `Cl.Cl.Oc1cc(C2=NCCN2)ccc1-c1cn(-c2ccc(C3=NCCN3)cc2)nn1` yielded an IC50 [1] of 0.038 µM, an Activity [2] of 10 days and an IC50 (Leishmania donovani) of 24 µM. For the same compound, the selectivity ratio [3] was over 5000, the selectivity ratio [4] was over 8 and the Activity (Mus musculus [5]) was “Toxic”. The IC50 (L6) was over 190 µM, the selectivity ratio [6] was over 317000 and the Activity (Plasmodium berghei) was “inactive”. The IC50 (Plasmodium falciparum) was 0.0006 µM.

With `Nc1nc(N)nc(Nc2ccc([As]3SCC(CO)S3)cc2)n1` (configuration not stated) [MELARSOPROL] the Activity (Mus musculus [13]) was “Non-toxic”, the Activity (Mus musculus [14]) was “Non-toxic” and the Activity [9] was 20 days.

In the case of `Cl.Cl.N=C(N)c1ccc(-n2cc(-c3ccc(C(=N)N)cc3O)nn2)cc1`, the IC50 [1] is reported as 0.016 µM, the IC50 (Leishmania donovani) is reported as 4.3 µM and the selectivity ratio [3] is reported as 3080. For the same compound, the selectivity ratio [4] was 11, the Activity (Mus musculus [5]) was “Non-toxic” and the IC50 (L6) was 49.3 µM. The selectivity ratio [6] was 24600 and the IC50 (Plasmodium falciparum) was 0.002 µM.

In the case of `COc1ccc(C2=NCCN2)cc1-c1cn(-c2cccc(C3=NCCN3)c2)nn1.Cl.Cl`, the IC50 [1] is reported as 0.006 µM, the IC50 (Leishmania donovani) is reported as 4.9 µM and the Activity (Mus musculus [8]) is reported as “Toxic”. The selectivity ratio [3] was over 29300, the selectivity ratio [4] was over 36 and the Activity (Mus musculus [5]) was “Non-toxic”. It also gave an IC50 (L6) of over 176 µM, an Activity [9] of 12 days and a selectivity ratio [6] of over 12600. For the same compound, the IC50 (Plasmodium falciparum) was 0.014 µM and the Activity [10] was 14 days.

With `Cl.Cl.N=C(N)c1cccc(-c2cn(-c3cccc(C(=N)N)c3)nn2)c1` the IC50 [1] was 0.083 µM, the Activity [2] was 10 days and the IC50 (Leishmania donovani) was 48 µM. For the same compound, the selectivity ratio [3] was 2640, the selectivity ratio [4] was 5 and the Activity (Mus musculus [5]) was “Toxic”. The IC50 (L6) was 219 µM, the selectivity ratio [6] was 10400 and the IC50 (Plasmodium falciparum) was 0.021 µM.

With `N=C(N)c1ccc(OCCCCCOc2ccc(C(=N)N)cc2)cc1` [PENTAMIDINE] the Activity [15] was 26 days and the Activity [2] was 20 days.

`CC(C)NC(=N)c1ccc(-n2cc(-c3cc(C(=N)NC(C)C)ccc3O)nn2)cc1.Cl` showed an IC50 [1] of 0.116 µM, an Activity [2] of 28.75 days and an IC50 (Leishmania donovani) of over 100 µM. For the same compound, the selectivity ratio [3] was over 1540, the Activity (Mus musculus [5]) was “Toxic” and the IC50 (L6) was over 179 µM. The selectivity ratio [6] was over 6390 and the IC50 (Plasmodium falciparum) was 0.028 µM.
